Results taken from ChEMBL document CHEMBL3585281, “Antibacterial Labdane Diterpenoids from Vitex vestita” (2015).
Converted amounts (≈) assume the structure as drawn.

Experiments:
Assay type in all cases: functional
Bacillus cereus [1] = assay: Antibacterial activity against Bacillus cereus N349 after 18 hrs by agar dilution method; settings: N349, 18 h
Outline: (§1)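 Agar-dilution MIC against Gram-positive strains. Compounds in DMSO, geometric dilutions giving final 100−0.75 mg/L in Mueller Hinton agar. Strains grown 18 h at 37 °C in trypticase soy broth, diluted in sterile water, spotted by Steers inoculator (about 1000 UFC/spot). Plates incubated 18 h at 37 °C; DMSO blank; ofloxacin positive control. MIC = lowest concentration with no visible growth.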

Enterococcus faecium [2] = assay: Antibacterial activity against Enterococcus faecium N733 after 18 hrs by agar dilution method; settings: N733, 18 h; outline: as §1
Bacillus spizizenii = assay: Antibacterial activity against Bacillus subtilis ATCC 6633 after 18 hrs by agar dilution method; settings: ATCC 6633, 18 h; outline: as §1
Staphylococcus aureus [3] = assay: Antibacterial activity against Staphylococcus aureus CIP 53156 after 18 hrs by agar dilution method; settings: CIP 53156, 18 h; outline: as §1
Enterococcus faecium [4] = assay: Antibacterial activity against Enterococcus faecium N823 after 18 hrs by agar dilution method; settings: N823, 18 h; outline: as §1
[5] = tested on: Staphylococcus saprophyticus; assay: Antibacterial activity against Staphylococcus saprophyticus E260 after 18 hrs by agar dilution method; settings: E260, 18 h; outline: as §1
Staphylococcus aureus [6] = assay: Antibacterial activity against Staphylococcus aureus ATCC 9144 oxford after 18 hrs by agar dilution method; outline: as §1
Staphylococcus aureus [7] = assay: Antibacterial activity against Staphylococcus aureus CRBIP 2121 after 18 hrs by agar dilution method; settings: CRBIP 2121, 18 h; outline: as §1
Listeria monocytogenes [8] = assay: Antibacterial activity against Listeria monocytogenes N851 after 18 hrs by agar dilution method; settings: N851, 18 h; outline: as §1
Enterococcus gallinarum [9] = assay: Antibacterial activity against Enterococcus gallinarum N489 after 18 hrs by agar dilution method; settings: N489, 18 h; outline: as §1
Listeria monocytogenes [10] = assay: Antibacterial activity against Listeria monocytogenes CIP 103575 after 18 hrs by agar dilution method; settings: CIP 103575, 18 h; outline: as §1
[11] = tested on: Staphylococcus epidermidis; assay: Antibacterial activity against Staphylococcus epidermidis CIP 53124 after 18 hrs by agar dilution method; settings: CIP 53124, 18 h; outline: as §1
Enterococcus faecalis [12] = assay: Antibacterial activity against Enterococcus faecalis N518 after 18 hrs by agar dilution method; settings: N518, 18 h; outline: as §1
Mammaliicoccus sciuri = assay: Antibacterial activity against Staphylococcus sciuri N993 after 18 hrs by agar dilution method; settings: N993, 18 h; outline: as §1
Enterococcus faecalis [13] = assay: Antibacterial activity against Enterococcus faecalis CIP 104676 after 18 hrs by agar dilution method; settings: CIP 104676, 18 h; outline: as §1
Enterococcus faecium [14] = assay: Antibacterial activity against Enterococcus faecium N507 after 18 hrs by agar dilution method; settings: N507, 18 h; outline: as §1
Staphylococcus aureus [15] = assay: Antibacterial activity against Staphylococcus aureus CIP 7625 after 18 hrs by agar dilution method; settings: CIP 7625, 18 h; outline: as §1
[16] = tested on: Staphylococcus lugdunensis; assay: Antibacterial activity against Staphylococcus lugdunensis ATCC 43809 after 18 hrs by agar dilution method; settings: ATCC 43809, 18 h; outline: as §1
Enterococcus faecalis [17] = assay: Antibacterial activity against Enterococcus faecalis N491 after 18 hrs by agar dilution method; settings: N491, 18 h; outline: as §1
Enterococcus faecium [18] = assay: Antibacterial activity against Enterococcus faecium CIP 103014 after 18 hrs by agar dilution method; settings: CIP 103014, 18 h; outline: as §1
MRC5 [19] = assay: Cytotoxicity against human MRC5 cells assessed as growth inhibition at 10^-6 M after 72 hrs by MTS assay relative to control; settings: MRC5, 72 h, read-out: GI
Outline: (§2)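 Cells from ATCC; HCT-116 grown in RPMI 1640 and MRC5 in DMEM, each with 10% FCS and 1% glutamine, 37 °C, 5% CO2. Seeded at 2.5 × 10^3 cells/well, cultured 24 h, then exposed to compounds at 1 and 10 μM final for 72 h. MTS read-out, absorbance 490 nm; percent index from treated/control OD490 × 100, three experiments.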

[20] = tested on: Staphylococcus saprophyticus; assay: Antibacterial activity against Staphylococcus saprophyticus CIP 76125 after 18 hrs by agar dilution method; settings: CIP 76125, 18 h; outline: as §1
[21] = tested on: Enterococcus casseliflavus; assay: Antibacterial activity against Enterococcus casseliflavus CIP 103018 after 18 hrs by agar dilution method; settings: CIP 103018, 18 h; outline: as §1
Bacillus cereus [22] = assay: Antibacterial activity against Bacillus cereus N190 after 18 hrs by agar dilution method; settings: N190, 18 h; outline: as §1
Enterococcus avium = assay: Antibacterial activity against Enterococcus avium CIP 104053 after 18 hrs by agar dilution method; settings: CIP 104053, 18 h; outline: as §1
MRC5 [23] = assay: Cytotoxicity against human MRC5 cells assessed as growth inhibition at 10^-5 M after 72 hrs by MTS assay relative to control; settings: MRC5, 72 h, read-out: GI; outline: as §2
Bacillus cereus [24] = assay: Antibacterial activity against Bacillus cereus CIP 6624 after 18 hrs by agar dilution method; settings: CIP 6624, 18 h; outline: as §1
Corynebacterium striatum = assay: Antibacterial activity against Corynebacterium striatum N840 after 18 hrs by agar dilution method; settings: N840, 18 h; outline: as §1
HCT-116 [25] = assay: Cytotoxicity against human HCT116 cells assessed as growth inhibition at 10^-6 M after 72 hrs by MTS assay relative to control; settings: HCT-116, 72 h, read-out: GI; outline: as §2
[26] = tested on: Staphylococcus intermedius; assay: Antibacterial activity against Staphylococcus intermedius N987 after 18 hrs by agar dilution method; settings: N987, 18 h; outline: as §1
Staphylococcus aureus [27] = assay: Antibacterial activity against Staphylococcus aureus CIP 5710 after 18 hrs by agar dilution method; settings: CIP 5710, 18 h; outline: as §1
Enterococcus faecalis [28] = assay: Antibacterial activity against Enterococcus faecalis N520 after 18 hrs by agar dilution method; settings: N520, 18 h; outline: as §1
Enterococcus durans = assay: Antibacterial activity against Enterococcus durans CIP 104999 after 18 hrs by agar dilution method; settings: CIP 104999, 18 h; outline: as §1
Streptococcus agalactiae = assay: Antibacterial activity against Streptococcus agalactiae CIP 103227 after 18 hrs by agar dilution method; settings: ATCC 13813, 18 h; outline: as §1
Enterococcus faecium [29] = assay: Antibacterial activity against Enterococcus faecium N490 after 18 hrs by agar dilution method; settings: N490, 18 h; outline: as §1
Enterococcus faecium [30] = assay: Antibacterial activity against Enterococcus faecium CIP 107387 after 18 hrs by agar dilution method; settings: CIP 107387, 18 h; outline: as §1
Enterococcus hirae = assay: Antibacterial activity against Enterococcus hirae CIP 5855 after 18 hrs by agar dilution method; settings: CIP 5855, 18 h; outline: as §1
[31] = tested on: Enterococcus casseliflavus; assay: Antibacterial activity against Enterococcus casseliflavus N487 after 18 hrs by agar dilution method; settings: N487, 18 h; outline: as §1
Listeria innocua = assay: Antibacterial activity against Listeria innocua E044 after 18 hrs by agar dilution method; settings: E044, 18 h; outline: as §1
[32] = tested on: Staphylococcus haemolyticus; assay: Antibacterial activity against Staphylococcus haemolyticus CIP 8156 after 18 hrs by agar dilution method; settings: CIP 8156, 18 h; outline: as §1
HCT-116 [33] = assay: Cytotoxicity against human HCT116 cells assessed as growth inhibition at 10^-5 M after 72 hrs by MTS assay relative to control; settings: HCT-116, 72 h, read-out: GI; outline: as §2
Bacillus cereus [34] = assay: Antibacterial activity against Bacillus cereus N258 after 18 hrs by agar dilution method; settings: N258, 18 h; outline: as §1
Listeria monocytogenes [35] = assay: Antibacterial activity against Listeria monocytogenes N783 after 18 hrs by agar dilution method; settings: N783, 18 h; outline: as §1
Staphylococcus aureus [36] = assay: Antibacterial activity against Staphylococcus aureus CIP 483 after 18 hrs by agar dilution method; settings: CIP 483, 18 h; outline: as §1
Enterococcus gallinarum [37] = assay: Antibacterial activity against Enterococcus gallinarum N492 after 18 hrs by agar dilution method; settings: N492, 18 h; outline: as §1
Staphylococcus aureus [38] = assay: Antibacterial activity against Staphylococcus aureus CIP 53154 after 18 hrs by agar dilution method; settings: CIP 53154, 18 h; outline: as §1
Enterococcus gallinarum [39] = assay: Antibacterial activity against Enterococcus gallinarum CIP 105985 after 18 hrs by agar dilution method; settings: CIP 105985, 18 h; outline: as §1
Enterococcus faecalis [40] = assay: Antibacterial activity against Enterococcus faecalis CIP 103214 after 18 hrs by agar dilution method; settings: CIP 103214, 18 h; outline: as §1
Staphylococcus aureus [41] = assay: Antibacterial activity against Staphylococcus aureus ATCC 25923 after 18 hrs by agar dilution method; settings: ATCC 25923, 18 h; outline: as §1
Listeria monocytogenes [42] = assay: Antibacterial activity against Listeria monocytogenes N836 after 18 hrs by agar dilution method; settings: N836, 18 h; outline: as §1

MIC (Bacillus cereus [1]): 50 µM (≈ 15.9 µg/mL)
MIC (Enterococcus faecium [2]): > 158 µM
MIC (Bacillus spizizenii): 100 µM (≈ 31.8 µg/mL)
MIC (Staphylococcus aureus [3]): 158 µM (≈ 50.3 µg/mL)
MIC (Enterococcus faecium [4]): > 158 µM
MIC [5]: 158 µM (≈ 50.3 µg/mL)
MIC (Staphylococcus aureus [6]): 158 µM (≈ 50.3 µg/mL)
MIC (Staphylococcus aureus [7]): 100 µM (≈ 31.8 µg/mL)
MIC (Listeria monocytogenes [8]): 158 µM (≈ 50.3 µg/mL)
MIC (Enterococcus gallinarum [9]): 158 µM (≈ 50.3 µg/mL)
MIC (Listeria monocytogenes [10]): 158 µM (≈ 50.3 µg/mL)
MIC [11]: 158 µM (≈ 50.3 µg/mL)
MIC (Enterococcus faecalis [12]): > 158 µM
MIC (Mammaliicoccus sciuri): 158 µM (≈ 50.3 µg/mL)
MIC (Enterococcus faecalis [13]): > 158 µM
MIC (Enterococcus faecium [14]): > 158 µM
MIC (Staphylococcus aureus [15]): 158 µM (≈ 50.3 µg/mL)
MIC [16]: 158 µM (≈ 50.3 µg/mL)
MIC (Enterococcus faecalis [17]): > 158 µM
MIC (Enterococcus faecium [18]): > 158 µM
MIC [20]: 158 µM (≈ 50.3 µg/mL)
MIC [21]: > 158 µM
MIC (Bacillus cereus [22]): 25 µM (≈ 7.96 µg/mL)
MIC (Enterococcus avium): > 158 µM
MIC (Bacillus cereus [24]): 50 µM (≈ 15.9 µg/mL)
MIC (Corynebacterium striatum): 158 µM (≈ 50.3 µg/mL)
MIC [26]: 100 µM (≈ 31.8 µg/mL)
MIC (Staphylococcus aureus [27]): 100 µM (≈ 31.8 µg/mL)
MIC (Enterococcus faecalis [28]): > 158 µM
MIC (Enterococcus durans): > 158 µM
MIC (Streptococcus agalactiae): 100 µM (≈ 31.8 µg/mL)
MIC (Enterococcus faecium [29]): 158 µM (≈ 50.3 µg/mL)
MIC (Enterococcus faecium [30]): > 158 µM
MIC (Enterococcus hirae): > 158 µM
MIC [31]: > 158 µM
MIC (Listeria innocua): 158 µM (≈ 50.3 µg/mL)
MIC (Bacillus cereus [34]): 50 µM (≈ 15.9 µg/mL)
MIC (Listeria monocytogenes [35]): 158 µM (≈ 50.3 µg/mL)
MIC (Staphylococcus aureus [36]): 158 µM (≈ 50.3 µg/mL)
MIC (Enterococcus gallinarum [37]): > 158 µM
MIC (Staphylococcus aureus [38]): 158 µM (≈ 50.3 µg/mL)
MIC (Enterococcus gallinarum [39]): > 158 µM
MIC (Enterococcus faecalis [40]): > 158 µM
MIC (Staphylococcus aureus [41]): 158 µM (≈ 50.3 µg/mL)
MIC (Listeria monocytogenes [42]): > 158 µM
Structure (SMILES): C=C(CC(=O)O)C(=O)C[C@H]1C(=C)CC[C@H]2C(C)(C)CCC[C@]12C
inhibition of growth at 1 µM (MRC5 [19]): 22%
inhibition of growth at 10 µM (MRC5 [23]): 25%
inhibition of growth at 1 µM (HCT-116 [25]): 0%
MIC [32]: 158 µM (≈ 50.3 µg/mL)
inhibition of growth at 10 µM (HCT-116 [33]): 46%
